Data published in ChEMBL document CHEMBL2046340, “Naphthoquinones from Onosma paniculata induce cell-cycle arrest and apoptosis in melanoma Cells” (J Nat Prod, 2012).
Activity calls are given as the source filed them. The rule behind the calls is not given here.

Key:
[1] = Cytotoxicity against human WM9 cells after 72 hrs by XTT assay; assay type: functional, cell-based; details: WM9, 72 h
Outline: (§1)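 Melanoma lines (SBcl2, WM35, WM9, WM164) kept in RPMI 1640 with 2 mM glutamine and 2% FBS, 37 °C, 5% CO2. Plated at 5000 cells/well overnight and treated 72 h across at least eight concentrations (freshly diluted from DMSO; vehicle 0.5% DMSO). XTT absorbance read after 1.5 h. IC50 from four-parameter logistic curves; two passages in triplicate, six experiments, mean ± SEM.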

[2] = Cytotoxicity against human WM164 cells after 72 hrs by XTT assay; assay type: functional, cell-based; details: WM164, 72 h; outline: as §1
MDA-MB-231 = assay: Cytotoxicity against human MDA-MB-231 cells after 72 hrs by XTT assay; assay type: functional, cell-based; details: MDA-MB-231, 72 h
Outline: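 MDA-MB-231 breast cancer cells, RPMI 1640 with 2 mM glutamine and 10% FBS, 37 °C in 5% CO2. Seeded at 5000 cells/well, adhered overnight, then 72 h exposure over at least eight concentrations with 0.5% DMSO vehicle. XTT readout after 1.5 h. Four-parameter logistic IC50 from two passages each in three wells; mean ± SEM of six experiments.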

CCRF-CEM = assay: Cytotoxicity against human CCRF-CEM cells after 72 hrs by XTT assay; assay type: functional, cell-based
Outline: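 CCRF-CEM leukaemia cells in RPMI 1640 with 2 mM glutamine and 10% FBS, 37 °C, 5% CO2. Seeded at 10 000 cells/well and exposed for 72 h to at least eight concentrations, freshly diluted from DMSO into medium (vehicle 0.5% DMSO). XTT with electron coupling reagent was read after 4 h. IC50 came from a four-parameter logistic fit over two passages × three wells; six independent experiments.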

HCT-116 = assay: Cytotoxicity against human HCT116 cells after 72 hrs by XTT assay; assay type: functional, cell-based; details: HCT-116, 72 h
Outline: (§2)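 U251 glioblastoma and HCT 116 colon cells grown in high-glucose DMEM with 2 mM glutamine and 10% FBS. 5000 cells/well attached overnight, then received at least eight concentrations for 72 h (0.5% DMSO vehicle). XTT read 1.5 h after addition. IC50 by four-parameter logistic fit; two passages × three wells, six independent experiments, mean ± SEM.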

[3] = Cytotoxicity against human WM35 cells after 72 hrs by XTT assay; assay type: functional, cell-based; details: WM35, 72 h; outline: as §1
MRC5 [4] = assay: Selectivity ratio of IC50 for human MRC5 cells to IC50 for human CCRF-CEM cells
Outline: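 The ratio uses XTT viability IC50s from a 72 h exposure. MRC-5 fibroblasts were grown in MEM and CCRF-CEM cells in RPMI 1640, both with 10% FBS; both were seeded at 10 000 cells/well. XTT was read after 1.5 h (MRC-5) or 4 h (CCRF-CEM). IC50s came from four-parameter logistic fits over at least eight concentrations, six independent experiments.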

MRC5 [5] = assay: Cytotoxicity against human MRC5 cells after 72 hrs by XTT assay; assay type: cell-based; details: MRC5, 72 h
Outline: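 MRC-5 lung fibroblasts in MEM with 2 mM glutamine and 10% FBS. Seeded at 10 000 cells/well, attached overnight, then treated 72 h with at least eight concentrations (DMSO stock diluted in medium, 0.5% DMSO vehicle). XTT was added and read 1.5 h later. IC50 came from a four-parameter logistic curve; two passages × triplicate wells, six independent experiments, mean ± SEM.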

U-251 = assay: Cytotoxicity against human U251 cells after 72 hrs by XTT assay; assay type: functional, cell-based; details: U-251, 72 h; outline: as §2
[6] = Cytotoxicity against human SBcl2 cells after 72 hrs by XTT assay; assay type: functional, cell-based; details: SBcl2, 72 h; outline: as §1
SBcl2 [7] = assay: Induction of morphological changes in human SBcl2 cells assessed as less density and round shape phenotype with fewer dendrites of cells at IC50 after 24 to 48 hrs; assay type: functional, cell-based
[8] = Induction of apoptosis in human WM9 cells assessed as accumulation at sub-G1 phase at IC50 after 24 […]
SBcl2 [9] = assay: Induction of apoptosis in human SBcl2 cells assessed as accumulation at sub-G1 phase at IC50 after 24 […]
[10] = Cell cycle arrest in human SBcl2 cells assessed as increase of cells accumulation at S phase at IC50 after 12 to 72 hrs using propidium iodide staining by FACS analysis; assay type: functional, cell-based
Outline: (§3)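 Melanoma lines were kept in RPMI 1640 with 2 mM L-glutamine, 2% FBS and penicillin/streptomycin at 37 °C under 5% CO2. Cells were exposed for 12–72 h, with 0.5% DMSO vehicle controls, then trypsinized. 5 × 10^5 cells were fixed in ice-cold 70% EtOH for 10 min at 4 °C, washed in PBS and stained with PI/RNase A for 15 min at 37 °C. Phases were read by flow cytometry; n = 3 means.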

WM9 = assay: Induction of morphological changes in human WM9 cells assessed as less density and round shape phenotype with fewer dendrites of cells at IC50 after 24 to 48 hrs; assay type: functional, cell-based
WM164 [11] = assay: Induction of morphological changes in human WM164 cells assessed as less density and round shape phenotype with fewer dendrites of cells at IC50 after 24 to 48 hrs; assay type: functional, cell-based
WM35 = assay: Induction of morphological changes in human WM35 cells assessed as less density and round shape phenotype with fewer dendrites of cells at IC50 after 24 to 48 hrs; assay type: functional, cell-based
[12] = Cell cycle arrest in human WM164 cells assessed as accumulation at G2/M phase at IC50 after 12 to 72 hrs using propidium iodide staining by FACS analysis; assay type: functional, cell-based; outline: as §3
WM164 [13] = assay: Induction of apoptosis in human WM164 cells assessed as increased accumulation at sub-G1 phase at IC50 after 24 […]
[14] = Cell cycle arrest in human WM9 cells assessed as accumulation at G2/M phase at IC50 after 12 to 72 hrs using propidium iodide staining by FACS analysis; assay type: functional, cell-based; outline: as §3
[15] = Induction of apoptosis in human WM35 cells assessed as accumulation at sub-G1 phase at IC50 after 24 […]
[16] = Cell cycle arrest in human WM35 cells assessed as increase of cells accumulation at S phase at IC50 after 12 to 72 hrs using propidium iodide staining by FACS analysis; assay type: functional, cell-based; outline: as §3

Compound	IC50 [1] [µM]	IC50 [2] [µM]	IC50 (MDA-MB-231) [µM]	IC50 (CCRF-CEM) [µM]	IC50 (HCT-116) [µM]	IC50 [3] [µM]	Ratio IC50 (MRC5 [4])	IC50 (MRC5 [5]) [µM]	IC50 (U-251) [µM]	IC50 [6] [µM]	other results
CC(=O)O[C@H](CC=C(C)C)C1=CC(=O)c2c(O)ccc(O)c2C1=O [ACETYLSHIKONIN]	23.5	71.5	11.3	1	9	30.7	2.6	2.6	15.9	13	
CC(C)=CC[C@@H](OC(=O)CC(C)(C)O)C1=CC(=O)c2c(O)ccc(O)c2C1=O [BETA-HYDROXYISOVALERYLSHIKONIN]	12.7	30.9	4.6	0.6	4.1	13	6	3.9	23.6	8.3	
CC(C)=CC[C@@H](OC(=O)C=C(C)C)C1=CC(=O)c2c(O)ccc(O)c2C1=O [DIMETHYLACRYLSHIKONIN]	2.7	8.3	23.2	1.9	20	2.3	1.3	2.4	30.8	1.1	Activity (SBcl2 [7]): Active; Activity [8]: 20%; Activity (SBcl2 [9]): 20%; Activity [10]: Active; Activity (WM9): Active; Activity (WM164 [11]): Active; Activity (WM35): Active; Activity [12]: Active; Activity (WM164 [13]): 20%; Activity [14]: Active; Activity [15]: 20%; Activity [16]: Active
CC[C@]1(O)C[C@@H]2CN(CCc3c([nH]c4ccccc34)[C@@](C(=O)OC)(c3cc4c(cc3OC)N(C)[C@H]3[C@@](O)(C(=O)OC)[C@H](OC(C)=O)[C@]5(CC)C=CCN6CC[C@]43[C@@H]65)C2)C1 [VINBLASTINE]	0.015	0.0042	0.031	0.0094	0.0087	0.0035		0.024	0.0081	0.011	
